Compound activity from PubChem.
mIAP activ – increases mouse intestinal alkaline phosphatase activity | activation factor at 10 µM | AID 2805 | 330,000 compounds, 0.24% hits | muIAP, CDP-Star luminescence, 30 min; hits give high values; 1 = vehicle-only enzyme signal, 0 = enzyme-free wells;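 active means activation factor of at least 2 at 20 µM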
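Assay system: mouse IAP enzyme; reagent: chemiluminescent substrate CDP-Star; dosing: test compounds delivered from DMSO solution; schedule: 30 min at room temperature; measured by: luminescence from enzymatic CDP-Star hydrolysis; controls: DMSO-only wells and no-enzyme negative control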
hIAP activ – human IAP activation. P09923. purified human IAP, CDP-Star luminescence, 30 min; hits give high values; 1 = vehicle-only enzyme, 0 = enzyme-free background. activation factor at 10 µM. 330,000 compounds, 0.16% hits. AID 2524;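 active means activation factor of the enzyme at least 2-fold when tested at 20 µM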
Target sequence (P09923 whole entry, looked up): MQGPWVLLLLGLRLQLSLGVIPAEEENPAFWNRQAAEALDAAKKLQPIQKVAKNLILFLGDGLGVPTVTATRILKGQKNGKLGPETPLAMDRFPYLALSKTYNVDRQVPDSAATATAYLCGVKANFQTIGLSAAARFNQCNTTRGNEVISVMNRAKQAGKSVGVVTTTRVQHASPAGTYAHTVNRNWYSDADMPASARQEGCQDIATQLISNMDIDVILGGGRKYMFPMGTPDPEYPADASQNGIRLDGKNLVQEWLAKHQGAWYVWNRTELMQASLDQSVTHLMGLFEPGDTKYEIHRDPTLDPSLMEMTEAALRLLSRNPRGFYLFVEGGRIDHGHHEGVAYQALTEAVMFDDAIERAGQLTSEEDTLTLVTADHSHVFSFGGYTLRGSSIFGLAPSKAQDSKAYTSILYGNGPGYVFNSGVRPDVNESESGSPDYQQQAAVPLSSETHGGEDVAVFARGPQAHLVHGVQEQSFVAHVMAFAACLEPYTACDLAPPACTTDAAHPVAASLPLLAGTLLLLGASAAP
bIAP inhibitor – intestinal alkaline phosphatase (bovine) inhibition. inhibition, % at 20 µM. 190,000 tested, under 10 active. purified bovine IAP, CDP-star luminescence, 30 min;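 active means over 50% inhibition of intestinal alkaline phosphatase at 20 µM in the single-dose screen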
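Incubation: 30 min reaction at room temperature / Material: purified bovine intestinal alkaline phosphatase (IAP) enzyme / Input: enzyme at 1/65,000,000 dilution / Dosing: 20 µM single dose / Signal: CDP-star luminescence signal / Reagent: CDP-star chemiluminescent phosphatase substrate, 30 µM final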
hIAP inh – human IAP inhibition | P09923 | purified IAP, CDP-Star luminescence, 30 min | inhibition, % at 10 µM | 330,000 compounds, 0.12% hits | AID 2544;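 active means inhibition reaching a set limit with compound at 10 µM in the primary screen, cut at about 35% in these data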;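 further: plate controls were DMSO wells with enzyme for no effect and no-enzyme buffer wells for full effect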
mIAP inh – mouse IAP inhibition; purified mouse IAP, CDP-Star luminescence, 30 min; inhibition, % at 10 µM; 330,000 compounds, 0.2% hits;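 active means inhibition of at least 40% at 10 µM in the primary screen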;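 further: plate controls were DMSO with enzyme for no effect and no enzyme wells for full effect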
bIAP act – increases bovine intestinal alkaline phosphatase activity; purified bovine IAP, CDP-star luminescence, 30 min; hits give high values; fold of DMSO-control signal, blank-subtracted; activation factor at 20 µM; 200,000 compounds, 0.17% hits;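 active means activation factor of 2 or more at 20 µM, a signal rise over negative controls twice the positive control's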
mIAP inh conf – mouse IAP inhibition confirmation. 11,000 compounds, 4.7% hits. inhibition, % at 10 µM. purified mouse IAP, CDP-Star luminescence, 30 min. shares compounds with mIAP inh;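 active means inhibition of at least 40% at 10 µM in either of the two replicates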;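 further: plate controls were DMSO wells with enzyme for no effect and buffer wells lacking enzyme for full effect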
* = called active by the depositor; i = inactive; x = not tested or not shown. Sampled rows, rich in hits. Any-hit rate of the full collection: about 0.79%.

SMILES	mIAP activ	hIAP activ	bIAP inhibitor	hIAP inh	mIAP inh	bIAP act	mIAP inh conf
COc1ccc(C2=NOC(Cn3nc(-c4ccccc4)cc3C(=O)NCc3cccc(Br)c3)C2)cc1 (stereo not given)	3.8*	1.1	x	-10	-276	x	-112
O=C(/C=C\c1ccco1)NC(=S)Nc1ccccc1O	0.41	1.1	x	-12	59*	x	72*
C#CCOCCOCCOCCNc1nc(N2CCN(C(=O)CCCCCCCCCCNC(=O)[C@H]([C@@H](C)CC)n3cc(CCCCCN)nn3)CC2)nc(N2CCN(C(=O)CCCCCCCCCCNC(=O)[C@H](CO)n3cc(CCCCCN)nn3)CC2)n1	2.1*	0.97	x	3	-110	x	-151
O=C(Nc1ccc(CN2CCCCC2)cc1)Nc1ccccc1Cl	1.6	0.96	-54	4	-60	1.5	x
Cc1cc(=O)n2[nH]cc(C(=O)O)c2n1	0.47	0.95	9	5	53*	0.9	58*
Nc1cc2nc3ccccc3oc-2cc1=O	0.49	0.97	x	3	50*	x	42*
Cc1ccc(C)c(S(=O)(=O)Nc2ccc(O)c(Sc3ncn[nH]3)c2)c1	0.25	1.2	x	-17	75*	x	82*
O=C1c2cccc(O)c2C(=O)c2c(O)cc(CO)cc21	0.55	0.83	x	17	45*	x	52*
FC(F)Sc1ccc(NC(=S)NC2CCC(NC(=S)Nc3ccc(SC(F)F)cc3)CC2)cc1 (stereo not given)	2.5*	1.1	36	-6	-145	0.6	-135
COc1ccc2c(c1)C=C(CN1CCN(C3CCCC3)C(CCO)C1)CO2 (stereo not given)	1.1	1	-9	-3	-5	1.1	x
C#CCOCCOCCOCCNc1nc(N2CCN(C(=O)CCCCCCCCCCNC(=O)[C@H](CCCN=C(N)N)n3cc(C[C@@H](C)CC)nn3)CC2)nc(N2CCN(C(=O)CCCCCCCCCCNC(=O)[C@@H]([C@H](C)CC)n3cc(CCCCCN)nn3)CC2)n1	5.6*	1.5	x	-50	-463	x	i
O=C(/C=C/c1ccco1)NC(=S)NNC(=O)c1ccco1	0.51	1.5	6	-48	49*	0.9	54*
CCOc1cc(NC(=O)c2ccccc2[N+](=O)[O-])c(OCC)cc1NC(=O)CC(C)C	1.1	0.92	0	8	-14	1	x
O=C(c1cc(NC(=O)C23CC4CC(CC(C4)C2)C3)cc(NC(=O)C23CC4CC(CC(C4)C2)C3)c1)N1CCCCC1	2.1*	0.94	13	6	-106	0.9	-106
COc1ccc(N=Nc2ccc(O)c3ncccc23)cc1	1.1	1.1	x	-14	-9	x	x
Nc1c(C(=O)Nc2ccc(Br)cc2)sc2nc(-c3ccco3)ccc12	0.63	0.69	0	31	37	1	x
CCOc1ccc(N2CSC3=C(C#N)C(c4ccco4)CC(=O)N3C2)cc1 (stereo not given)	0.26	1.1	2	-9	74*	1	81*
CC(=O)NC(NC(=S)Nc1ccc(C)cc1C)C(Cl)(Cl)Cl (stereo not given)	1.1	0.99	x	1	-14	x	x
COc1ccc(OC)c(S(=O)(=O)Nc2ccc(O)c(Sc3ncn[nH]3)c2)c1	0.5	0.83	13	17	50*	0.9	52*
COc1ccc2c(c1)c1nnc(SCC(=O)N3CCCCC3C)nc1n2C (stereo not given)	x	x	5	x	x	1	x
CC(C)(C)c1ccc(NC(=O)NC2CCCc3ccccc32)cc1 (stereo not given)	6.2*	1.4	x	-42	i	x	-253
Cc1nnc(NC(=O)CSc2nnc(C)c(=O)n2N)s1	0.99	1.2	x	-16	1	x	x
CCOCCOC(=O)c1ccc(NC(=O)C2COc3ccccc3O2)cc1 (stereo not given)	1.1	1.1	x	-11	-14	x	x
COc1ccc2nc(-c3ccccc3)cc(C(=O)OCC(=O)NC3CC3)c2c1	0.92	1	x	-4	8	x	x
O=C(NC1CC1)c1cc2c(F)cccc2s1	0.87	1	-7	-1	13	1.1	x
COc1ccc(CCNC(=O)Oc2ccccc2)cc1OC	0.99	1.1	x	-9	1	x	x
COc1cccc(NC(=S)NCCC(c2ccccc2)c2ccccc2)c1	6.2*	0.9	-32	10	i	1.3	-253
CC(C)NC(=O)C(c1ccc(F)cc1)N(Cc1ccco1)C(=O)CCC(=O)Nc1ccccn1 (stereo not given)	1	0.94	x	6	0	x	x
